Experimental findings from ChEMBL document CHEMBL1938298, “Synthesis and characterization of [¹²⁵I]2-iodo N-[(S)-{(S)-1-methylpiperidin-2-yl}(phenyl)methyl]3-trifluoromethyl-benzamide as novel imaging probe for glycine transporter 1” (Bioorg Med Chem, 2011) are described below.

Structures are written as SMILES. Calls of active or inactive are those of the source. The rule behind the calls is not given here.

Series [1] relates to Mus musculus. In words: In vivo binding affinity to GlyT1 in ddY mouse brain hippocampus at 33.3 kBq, iv after 60 mins in presence of N-Me-SSR504734 2 mg/kg, iv administered 15 mins prior to compound administration relative to control. The arrangement: dose 2 mg/kg. To be noted: tested as the 125I-labelled form. It counts as functional, organism-based. Summed up: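 Male ddY mice (6 W, 30–35 g) were given blocker 2 mg/kg iv in 30% DMSO/saline 15 min before [125I] tracer (ca. 33.3 kBq, 0.1 mL, tail vein). Killed 60 min after tracer injection. Brain dissected into regions including hippocampus, weighed and gamma counted, giving % dose/g and region-to-blood ratio versus control. Mean ± SD, n = 5–6; Kruskal–Wallis with Dunn's post-test.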

Series [2] has as its system Mus musculus. In words: In vivo binding affinity to GlyT1 in ddY mouse brain striatum at 33.3 kBq, iv after 30 mins in presence of SSR504734 2 mg/kg, iv administered 15 mins prior to compound administration relative to control. To be noted: tested as the 125I-labelled form. The arrangement: dose 2 mg/kg. It counts as functional, organism-based.
In series [3] the target is T1, Sodium- and chloride-dependent glycine transporter 1 (Rattus norvegicus) (UniProt P28572).
T1 sequence (whole entry): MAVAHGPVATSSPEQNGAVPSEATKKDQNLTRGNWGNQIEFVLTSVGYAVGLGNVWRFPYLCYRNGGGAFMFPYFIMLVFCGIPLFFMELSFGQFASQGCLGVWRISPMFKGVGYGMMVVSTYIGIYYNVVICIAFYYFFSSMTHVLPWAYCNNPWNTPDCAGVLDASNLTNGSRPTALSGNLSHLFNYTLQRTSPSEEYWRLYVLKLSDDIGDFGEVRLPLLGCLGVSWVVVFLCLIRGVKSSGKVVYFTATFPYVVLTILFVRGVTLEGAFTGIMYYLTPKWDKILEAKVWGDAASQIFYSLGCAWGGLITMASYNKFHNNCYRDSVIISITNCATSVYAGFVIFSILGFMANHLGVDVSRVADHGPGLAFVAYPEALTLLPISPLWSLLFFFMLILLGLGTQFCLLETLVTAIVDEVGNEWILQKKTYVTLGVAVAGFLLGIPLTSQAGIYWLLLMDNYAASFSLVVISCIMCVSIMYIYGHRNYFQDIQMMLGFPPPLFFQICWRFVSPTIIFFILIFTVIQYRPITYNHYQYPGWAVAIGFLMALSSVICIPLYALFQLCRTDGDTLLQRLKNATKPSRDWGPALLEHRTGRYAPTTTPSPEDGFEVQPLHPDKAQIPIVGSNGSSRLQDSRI
In words: Binding affinity to GlyT1 in rat brain striatum at 0.03 to 0.04 nM preincubated for 20 mins in binding buffer before compound addition measured after 30 mins by autoradiography in presence of 0.01 mM GlyT2 inhibitor ORG25543 relative to control. The class given is tissue-based. The following applies: tested as the 125I-labelled form.

The target of series [4] is T1, Sodium- and chloride-dependent glycine transporter 1 (Rattus norvegicus). In words: Binding affinity to GlyT1 in rat brain thalamus at 0.03 to 0.04 nM preincubated for 20 mins in binding buffer before compound addition measured after 30 mins by autoradiography in presence of 1 mM GlyT1 substrate glycine relative to control. It counts as tissue-based. The following applies: tested as the 125I-labelled form.

Series [5] has the same target. The series can be described thus: Binding affinity to GlyT1 in rat brain thalamus at 0.03 to 0.04 nM preincubated for 20 mins in binding buffer before compound addition measured after 30 mins by autoradiography in presence of 10 mM GlyT1 substrate glycine relative to control. It counts as tissue-based. To be noted: tested as the 125I-labelled form.
Series [6] concerns Mus musculus. In words: In vivo binding affinity to GlyT1 in ddY mouse brain cortex at 33.3 kBq, iv after 60 mins in presence of SSR504734 2 mg/kg, iv administered 15 mins prior to compound administration relative to control. It counts as functional, organism-based. Further details: dose 2 mg/kg. The following applies: tested as the 125I-labelled form. Summed up:
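Blocking study in male ddY mice (6 weeks, 30–35 g). The blocker (2 mg/kg in 30% DMSO/saline) was injected i.v. 15 min before about 33.3 kBq [125I]tracer i.v.; mice were killed at 30 or 60 min. Brains were divided into cortex, corpus callosum, hippocampus, thalamus, midbrain, medulla and cerebellum, weighed and gamma-counted as % dose/g. Values are mean ± SD, n = 5–6, compared to control by Kruskal–Wallis with Dunn's post-test.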

Series [7] has as its system Mus musculus. The series can be described thus: In vivo binding affinity to GlyT1 in ddY mouse brain thalamus at 33.3 kBq, iv after 30 mins in presence of SSR504734 2 mg/kg, iv administered 15 mins prior to compound administration relative to control. It counts as functional, organism-based. Further details: dose 2 mg/kg. To be noted: tested as the 125I-labelled form.

Series [8] concerns the target T1, Sodium- and chloride-dependent glycine transporter 1 (Rattus norvegicus). The series can be described thus: Binding affinity to GlyT1 in rat brain corpus callosum at 0.03 to 0.04 nM preincubated for 20 mins in binding buffer before compound addition measured after 30 mins by autoradiography in presence of 10 mM GlyT1 substrate glycine relative to control. It counts as tissue-based. The following applies: tested as the 125I-labelled form. The gist of the method:
(§1)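 Rat brain sagittal sections (20 µm) preincubated 20 min at 25 °C in Tris-HCl buffer pH 7.5 (NaCl, KCl, MgCl2, CaCl2), then 30 min at 25 °C with [125I] tracer (100 kBq, 0.03–0.04 nM) plus competitor (10 µM; glycine 1 or 10 mM). Cold washes, imaging plate 3 days, ROI PSL minus background per mm². % control from ≥triplicate slices, three rats.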

Series [9] shares this target. The series can be described thus: Binding affinity to GlyT1 in rat brain hippocampus at 0.03 to 0.04 nM preincubated for 20 mins in binding buffer before compound addition measured after 30 mins by autoradiography relative to control. It counts as tissue-based. The following applies: tested as the 125I-labelled form. The gist of the method: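 Rat brain sagittal sections (20 µm), 20 min preincubation at 25 °C in Tris-HCl pH 7.5 binding buffer, then [125I] tracer (100 kBq, 0.03–0.04 nM) for 30 min at 25 °C. Nonspecific binding taken with 10 µM unlabeled ligand. Imaging-plate read-out as (PSL−BG)/mm². Mean ± SD, n = 4–5 from at least three rats; Mann–Whitney U-test.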

Series [10] shares this target. In words: Binding affinity to GlyT1 in rat brain cerebral cortex at 0.03 to 0.04 nM preincubated for 20 mins in binding buffer before compound addition measured after 30 mins by autoradiography in presence of 1 mM GlyT1 substrate glycine relative to control. It counts as tissue-based. The following applies: tested as the 125I-labelled form. The gist of the method:
as §1

In the next series the test system is Blood. The series can be described thus: Drug uptake in ddY mouse blood at 11.1 kBq, iv after 15 min by gamma counting. To be noted: in vivo. It counts as ADME, organism-based. Summed up: (§2)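 Male ddY mice (6 weeks, 30–35 g) received about 11.1 kBq [125I]tracer in 0.1 mL i.v. via tail vein. Killed at set times, organs dissected and weighed, radioactivity gamma counted. Reported as % injected dose/g tissue, mean ± SD, n = 5–6.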

In the next series the test system is Liver. In words: Drug uptake in ddY mouse liver at 11.1 kBq, iv after 0.5 min by gamma counting. It counts as ADME, organism-based. To be noted: in vivo. Summed up: (§3)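 Male ddY mice (6 weeks, 30–35 g) were given about 11.1 kBq of [125I]tracer in 0.1 mL i.v. via the tail vein. At each time point the animals were killed and organs dissected, weighed and gamma-counted. Uptake is expressed as % injected dose per gram of tissue, mean ± SD, n = 5–6.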

In the next series the test system is Intestine. In words: Drug uptake in ddY mouse intestine at 11.1 kBq, iv after 60 min by gamma counting. The class given is ADME, organism-based. To be noted: in vivo, 1 h. The gist of the method: as §2
For the next series, the system named is Lung. In words: Drug uptake in ddY mouse lung at 11.1 kBq, iv after 180 min by gamma counting. It counts as ADME, organism-based. To be noted: in vivo, 3 h. Summed up:
as §3

Series [11] has as its system Mus musculus. In words: In vivo binding affinity to GlyT1 in ddY mouse brain thalamus at 33.3 kBq, iv after 30 mins in presence of N-Me-SSR504734 2 mg/kg, iv administered 15 mins prior to compound administration relative to control. It counts as functional.

Regarding `CN1CCCC[C@H]1[C@@H](NC(=O)c1cccc(C(F)(F)F)c1I)c1ccccc1`, the result in the series on Mus musculus [1] was Active. The outcome (with Mus musculus [2]; with Mus musculus [6]; with Mus musculus [7]; in series [9]) was inactive. The Activity in series [3] worked out at 104%; in [4] it was 108%; in series [5] it was 52.7%; in series [8] it was 39.6%; in series [10], 89.6%.

For the molecule `CN1CCCC[C@H]1[C@@H](NC(=O)c1cccc(C(F)(F)F)c1[125I])c1ccccc1`, the Drug uptake is recorded as 0.69 % ID/g in the series with Blood, 1.82 % ID/g in the series with Liver, 9.59 % ID/g with Intestine and 9.34 % ID/g with Lung. In addition, in the series on Mus musculus [11], the Activity stood at 56%.
